Data set [1] is described as follows: MRT (0 to 8 hrs) in C57BL/6J mouse at 50 mg/kg/day, ig by HPLC-MS/MS analysis. It is filed as ADME, organism-based. The note with it: in vivo, po. The gist of the method: (§1)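 Male C57BL/6J mice (6–8 weeks, ~20 g), fasted 12 h, given a single intragastric dose of 25, 50 or 100 mg/kg in 10% DMSO/30% PEG/0.9% NaCl. Retro-orbital blood at 5 min to 8 h; plasma protein-precipitated with methanol plus internal standard, assayed by LC-MS/MS; noncompartmental analysis. Mean ± SD, n = 6.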

The test system of data set [2] is Mus musculus. The experiment in a line: Anti-atherosclerotic activity in apoE knockout mouse fed with western-type diet assessed as reduction in lesions in whole aorta at 12.5 mg/kg/day, ig for 7 weeks by oil-red O staining-based assay relative to control. Also on record: scale not given: the % may be the effect or the level left. It is filed as functional. The gist of the method:
(§2)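 ApoE KO mice fed Western-type diet, then given 12.5 or 40 mg/kg/day by gavage in 30% PEG-400/10% DMSO/0.9% NaCl for 7 weeks. Aortic root: H&E-stained 4 µm sections, mean lesion area from 6 sections per animal. Whole aorta: en face Oil Red O staining, percentage of area stained. Compared with vehicle, n = 10.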

Data set [3] has as its system Mus musculus. Description: Anti-atherosclerotic activity in apoE knockout mouse fed with western-type diet assessed as reduction in lesions in proximal aorta at 12.5 mg/kg/day, ig for 7 weeks by hematoxylin and eosin staining-based assay relative to control. It is filed as functional. Also on record: scale not given: the % may be the effect or the level left. The gist of the method: as §2

The nature of data set [4]: Apparent volume of distribution during terminal phase in C57BL/6J mouse at 50 mg/kg/day, ig by HPLC-MS/MS analysis. It is filed as ADME, organism-based. The note with it: in vivo, po, read-out: Vz/F. In a few lines: (§3)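 Male C57BL/6J mice, six to eight weeks old, about 20 g, fasted 12 h with free water. Given a single intragastric dose of 25, 50 or 100 mg/kg in 10% DMSO/30% PEG-100/0.9% NaCl. Blood taken retro-orbitally at 5 min to 8 h. Plasma protein-precipitated with methanol plus internal standard, then HPLC-MS/MS on a C18 column. Noncompartmental analysis, n = 6.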

The nature of data set [5]: MRT (0 to 8 hrs) in C57BL/6J mouse at 25 mg/kg/day, ig by HPLC-MS/MS analysis. It is filed as ADME, organism-based. Particulars: in vivo, po. In a few lines:
as §1

Data set [6] concerns Mus musculus. The experiment in a line: Effect on plasma ALT levels in C57BL/6J mouse at 100 mg/kg/day, ig qd for 7 days measured on day 7. The note with it: in vivo, po, 168 h. It is filed as ADME, organism-based. In a few lines: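 C57BL/6J mice dosed by gavage at 100 mg/kg once daily for 7 days. Plasma SM sampled on days 0, 3 and 7. Plasma ALT and AST measured on day 7 by automated analyzer. Compared with vehicle, n = 10.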

The nature of data set [7]: Ratio of drug level in liver to plasma in C57BL/6J mouse at 100 mg/kg/day, ig qd for 7 days measured on day 7. The note with it: po. It is filed as ADME, organism-based. In a few lines: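 C57BL/6J mice dosed intragastrically at 100 mg/kg once daily for 7 days; compound levels in liver and blood measured on day 7, n = 5.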
The species named for data set [8] is Homo sapiens. The experiment in a line: Selectivity ratio of IC50 for purified SMS1 (unknown origin) to IC50 for purified SMS2 (unknown origin).
A short description of data set [9]: Dose normalized AUC (0 to 8 hrs) in C57BL/6J mouse at 50 mg/kg/day, ig by HPLC-MS/MS analysis. It is filed as ADME, organism-based. The note with it: in vivo, po. In a few lines:
as §3

The nature of data set [10]: Apparent oral clearance in C57BL/6J mouse at 100 mg/kg/day, ig by HPLC-MS/MS analysis. Particulars: in vivo. It is filed as ADME, organism-based. The gist of the method:
as §3

A short description of data set [11]: MRT (0 to 8 hrs) in C57BL/6J mouse at 100 mg/kg/day, ig by HPLC-MS/MS analysis. It is filed as ADME, organism-based. Particulars: in vivo, po. In a few lines:
as §1

Data set [12] deals with Mus musculus. The experiment in a line: Anti-atherosclerotic activity in apoE knockout mouse fed with western-type diet assessed as reduction in CD4+/CD8+ cell ratio at 12.5 mg/kg/day, ig for 7 weeks by flow cytometric analysis relative to control. It is filed as functional. The arrangement: scale not given: the % may be the effect or the level left. In a few lines: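 ApoE KO mice started at 8 weeks old on Western-type diet for 6 weeks. Then dosed by gavage daily with vehicle, 12.5 or 40 mg/kg for 7 weeks with the diet continued, 10 mice per group. Blood single-cell suspensions stained with antibodies in PBS and analysed by flow cytometry. Mean ± SD, n = 5.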
A general note: Flow cytometry measures light scatter and fluorescence of single cells or particles in a stream.

Data set [13] in a line: Apparent volume of distribution during terminal phase in C57BL/6J mouse at 25 mg/kg/day, ig by HPLC-MS/MS analysis. It is filed as ADME, organism-based. Particulars: in vivo, po, read-out: Vz/F. In a few lines: as §3
Data set [14] is described as follows: Dose normalized AUC (0 to 8 hrs) in C57BL/6J mouse at 25 mg/kg/day, ig by HPLC-MS/MS analysis. Particulars: in vivo, po. It is filed as ADME, organism-based. In a few lines: as §3
A short description of data set [15]: AUC (0 to 8 hrs) in C57BL/6J mouse at 50 mg/kg/day, ig by HPLC-MS/MS analysis. It is filed as ADME, organism-based. Also on record: time < 8 hr, dose 50 mg/kg/day, route intragastric. Particulars: in vivo, po. In a few lines:
as §3

Data set [16] can be described thus: AUC (0 to 8 hrs) in C57BL/6J mouse at 25 mg/kg/day, ig by HPLC-MS/MS analysis. Particulars: in vivo, po. Also on record: dose 25 mg/kg/day, time < 8 hr, route intragastric. It is filed as ADME, organism-based. The gist of the method: as §3
Data set [17] is described as follows: AUC (0 to 8 hrs) in C57BL/6J mouse at 100 mg/kg/day, ig by HPLC-MS/MS analysis. Also on record: dose 100 mg/kg/day, time < 8 hr, route intragastric. It is filed as ADME, organism-based. The note with it: in vivo, po. In a few lines: as §3
The subject of data set [18] is Mus musculus. The experiment in a line: Anti-atherosclerotic activity in apoE knockout mouse fed with western-type diet assessed as reduction in plasma SM level at 40 mg/kg/day, ig for 7 weeks relative to control. The arrangement: scale not given: the % may be the effect or the level left. It is filed as functional. In a few lines:
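ApoE KO mice on Western-type diet, dosed by gavage at 12.5 or 40 mg/kg/day for 7 weeks, n = 10. Blood collected at 20 weeks of age. Plasma SM measured by a previously reported method. ALT and AST read on an automated biochemical analyzer.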

Data set [19] deals with T1, Phosphatidylcholine:ceramide cholinephosphotransferase 1 (Homo sapiens, UniProt Q86VZ5).
T1 sequence (Q86VZ5 whole entry): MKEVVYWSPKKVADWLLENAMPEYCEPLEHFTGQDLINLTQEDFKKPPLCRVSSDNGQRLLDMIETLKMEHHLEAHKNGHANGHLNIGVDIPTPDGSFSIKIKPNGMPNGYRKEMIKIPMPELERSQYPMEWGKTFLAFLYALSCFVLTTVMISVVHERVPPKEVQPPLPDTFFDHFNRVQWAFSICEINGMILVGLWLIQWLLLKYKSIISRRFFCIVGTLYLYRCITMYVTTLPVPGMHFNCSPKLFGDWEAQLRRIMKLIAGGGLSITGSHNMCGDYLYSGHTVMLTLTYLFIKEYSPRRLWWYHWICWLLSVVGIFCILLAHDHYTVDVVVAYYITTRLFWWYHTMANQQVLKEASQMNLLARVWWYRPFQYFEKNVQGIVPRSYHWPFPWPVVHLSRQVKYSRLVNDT
The experiment in a line: (§4) Inhibition of purified SMS1 (unknown origin) using C6-NBD-Ceramide and DMPC as substrates preincubated for 5 mins followed by substrate addition and measured after 30 mins by TLC or HPLC method. The gist of the method: (§5)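 Purified SMS1 or SMS2 in DDM detergent buffer; inhibitor in DMSO pre-incubated 5 min at room temperature, then C6-NBD-ceramide and DMPC added, 30 min at 37 °C; ethanol quench, TLC or HPLC read-out. Activity expressed as percent of no-inhibitor vehicle; IC50 from ten (SMS1) or eight (SMS2) concentrations, mean ± SD, n = 3.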

Data set [20] addresses T2, Phosphatidylcholine:ceramide cholinephosphotransferase 1 (Homo sapiens) (UniProt Q86VZ5).
T2 sequence (whole entry): T1 sequence (Q86VZ5 whole entry)
Described as §4. In a few lines: as §5

Each structure is given as a SMILES string.

`CCc1ccccc1COc1ccccc1C(=O)Nc1cccnc1`: the MRT (commonly a mean duration of stay, worked out from the concentration-time curve) stood at 1.66 h in [1], 1.9 h in data set [5] and 1.66 h in data set [11]. For the same compound, the Activity in data set [2] is 32%; in [3] it was 38%; in data set [6], “Non-Toxic”; in [12], 34%; in [18], 41%. Moreover, the figures for the Vd/F in [4] and in data set [13] were 26.5 L and 51.4 L, respectively. The Kp (as a rule, the ratio of the level in a tissue or fluid to that in plasma or blood) at 168 h in data set [7] worked out at 5. The Ratio IC50 in [8] was > 1400. The AUC/dose in data set [9] was determined as 0.12 µg·h/mL; in data set [14], 0.08 µg·h/mL. Further, the CL/F (commonly the apparent clearance, not corrected for the fraction that reaches the circulation) in [10] was 143 mL/min. In addition, the AUC (in general, concentration integrated over time) at 8 h in [15] came to 6260 ng·h/mL; in data set [16], 1990 ng·h/mL; in data set [17], 13200 ng·h/mL. Also, in [19], half-maximal inhibition (IC50) required 134 µM. Besides, the inhibition result in data set [20] was “Dose-dependent effect”.

(Values after ChEMBL document CHEMBL4411297, “Discovery, synthesis and anti-atherosclerotic activities of a novel selective sphingomyelin synthase 2 inhibitor” (Eur J Med Chem, 2019).)
